Screens from PubChem.
Rows were chosen to be rich in hits. Some 1.3% of all compounds tested hit in one or more screens of this group.
G6PDH CS = L. mesenteroides G6PDH inhibitors, counter-screen for G6PDH-coupled screening assays, biochemical, Leuconostoc mesenteroides enzyme. Purified L. mesenteroides G6PDH, diaphorase/resazurin coupled fluorescence, 45 min. inhibition, % at 5 µM. actives 0.12% (n = 200,000). glucose-6-phosphate dehydrogenase [Leuconostoc mesenteroides]; in the data active = inhibition above about 50%
Diaphorase inh = diaphorase inhibitors and chemical oxidizers, primary screen, counter-screen for diaphorase-coupled primary assays, biochemical, uHTS, resorufin fluorescence; diaphorase resazurin-to-resorufin fluorescence, NADH, 16 min; bacterial (C. kluyveri) enzyme, not human; AID 1217, 2008; inhibition, % at 20 µM; actives 0.69% (n = 190,000);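 active = primary screen inhibition at 20 µM above a set limit, cut at about 50% in these data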;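 also: plate controls were DMSO with full reaction for no effect and wells lacking NADH for full effect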
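Assay system: diaphorase enzyme from Clostridium kluyveri. Quantity: enzyme working solution with 0.14 U/mL diaphorase. Schedule: reaction incubation of 16 min at room temperature. Technique: resorufin fluorescence, excitation 544 nm, emission 590 nm. Controls: No-NADH positive control and DMSO neutral control.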
HKDC1 inh = HKDC1 hexokinase inhibitors, primary screen, biochemical, fluorescence, uHTS; Q2TB90; AID 493160, 2011; inhibition, % at 20 µM; recombinant HKDC1, G6PDH/diaphorase resazurin coupled fluorescence; actives 0.16% (n = 340,000);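 active = inhibition above about 35% when tested at 20 µM, limit read from the data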;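 also: plate controls were DMSO wells with enzyme for no effect and DMSO wells lacking enzyme for full effect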
Target sequence (Q2TB90 whole entry, looked up): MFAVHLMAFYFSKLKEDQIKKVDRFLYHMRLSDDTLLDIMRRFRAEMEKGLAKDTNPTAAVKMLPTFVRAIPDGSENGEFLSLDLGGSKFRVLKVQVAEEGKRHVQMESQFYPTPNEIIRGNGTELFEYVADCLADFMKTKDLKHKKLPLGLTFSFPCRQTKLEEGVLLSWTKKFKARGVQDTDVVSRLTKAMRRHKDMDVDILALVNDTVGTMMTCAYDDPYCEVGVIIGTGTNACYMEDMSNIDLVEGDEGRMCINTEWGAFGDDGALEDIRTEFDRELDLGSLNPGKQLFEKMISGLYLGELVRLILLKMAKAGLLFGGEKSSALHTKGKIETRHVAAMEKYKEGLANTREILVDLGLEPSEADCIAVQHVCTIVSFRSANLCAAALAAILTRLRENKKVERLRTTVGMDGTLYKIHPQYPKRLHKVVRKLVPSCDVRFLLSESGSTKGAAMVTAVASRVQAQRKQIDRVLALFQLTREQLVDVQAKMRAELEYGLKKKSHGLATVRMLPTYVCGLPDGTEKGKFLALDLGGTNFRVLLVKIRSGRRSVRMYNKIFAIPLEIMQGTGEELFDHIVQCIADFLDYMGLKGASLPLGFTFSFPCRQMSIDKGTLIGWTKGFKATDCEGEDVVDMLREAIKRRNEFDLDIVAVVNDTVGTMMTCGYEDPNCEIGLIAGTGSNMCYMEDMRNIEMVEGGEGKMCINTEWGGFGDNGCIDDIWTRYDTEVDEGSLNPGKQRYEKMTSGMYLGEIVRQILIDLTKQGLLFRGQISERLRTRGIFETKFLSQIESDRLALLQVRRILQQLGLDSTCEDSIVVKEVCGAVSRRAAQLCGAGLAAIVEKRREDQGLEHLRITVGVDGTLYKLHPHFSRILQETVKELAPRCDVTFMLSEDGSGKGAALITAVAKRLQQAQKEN
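Material – in-house recombinant HK5 (HKDC1) enzyme · Quantity – HKDC1 at 5 µg/mL · Buffer or medium – pH 8.0 Tris buffer with 10 mM MgCl2 · Reagent – glucose with 1 mM ATP · Dosing – single 20 µM dose · Times – reaction time 90 min, room temperature, protected from light · Technique – resorufin fluorescence at 613 nm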
PfGluPho inh = PfG6PD enzyme inhibitors, primary screen, biochemical, fluorescence intensity, uHTS; glucose-6-phosphate dehydrogenase-6-phosphogluconolactonase (Plasmodium falciparum 3D7); PfGluPho enzyme, NADPH resazurin-diaphorase fluorescence; inhibition, % at 20 µM; actives 0.78% (n = 350,000);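 active = inhibition reaching at least a set limit at 20 µM in the primary screen, cut at about 59% in these data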;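 also: 0% = DMSO wells with substrate and 100% = DMSO wells lacking glucose-6-phosphate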
PfGluPho conf = PfG6PD inhibitors, hit retest, confirmation, biochemical, fluorescence intensity, single concentration; shares compounds with PfGluPho inh; recombinant PfGluPho, NADPH-diaphorase-resazurin fluorescence; inhibition, % at 20 µM; AID 504753, 2011; actives 34% (n = 2,400);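 active = inhibition of at least 50% at 20 µM in any single replicate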;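 also: 0% = DMSO with substrate and 100% = DMSO lacking glucose-6-phosphate substrate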
Diaphorase 10uM = diaphorase inhibitors and chemical oxidizers, confirmation, counter-screen for P. falciparum G6PD inhibitor project, biochemical, fluorescence intensity, 10 µM NADPH. diaphorase-coupled resazurin reduction, NADPH 10 uM. shares compounds with PfGluPho inh. actives 39% (n = 820). inhibition, % at 20 µM. AID 504862, 2011;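 active = average inhibition reaching 50% or more with the compound at 20 µM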;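 also: resorufin red fluorescence formed as diaphorase reduces resazurin using NADPH; 0% = DMSO with enzyme and 100% = DMSO without enzyme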
Diaphorase 30uM = diaphorase inhibitors and chemical oxidizers, confirmation, counter-screen for P. falciparum G6PD inhibitor project, biochemical, fluorescence intensity, 30 µM NADPH. shares compounds with PfGluPho inh. Diaphorase/resazurin coupled assay, resorufin fluorescence. inhibition, % at 20 µM. actives 29% (n = 820);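 active = inhibition averaging 50% or more, tested at 20 µM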;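 also: 0% = DMSO with enzyme and 100% = DMSO wells lacking diaphorase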
Starred values were filed as active, the others as inactive; · = no result given.

SMILES | G6PDH CS | Diaphorase inh | HKDC1 inh | PfGluPho inh | PfGluPho conf | others
COc1cc(C(=O)Nc2cccc(S(=O)(=O)N3CCCC3)c2)cc(OC)c1C | · | · | 4 | 60* | -8
CC(C)Nc1ccc(Nc2ccnc3cc4ccccc4cc23)cc1 | · | · | 3 | 65* | 19
O=C(COc1cccc(Cl)c1)N/N=C\c1cc2ccccc2nc1Cl | 1 | 2 | -8 | 2 | ·
Cn1c(CS/C(N)=N/N=C/c2ccccc2)c(Br)c(=O)n1-c1ccccc1 | -5 | 12 | -17 | 64* | 16
CCc1ccc(NC(=O)c2cc(S(=O)(=O)N3CCc4ccccc43)cn2C)cc1 | · | · | 4 | 23 | ·
COc1ccccc1NS(=O)(=O)c1cc(NC(=O)c2cccs2)ccc1N1CCCCC1 | 14 | 13 | -3 | -3 | ·
CCN(CC)S(=O)(=O)c1ccc(C(=O)NCCOC(=O)c2ccc(F)cc2F)cc1 | · | · | 2 | -7 | ·
C/C(Cn1nnc([N+](=O)[O-])n1)=N\NC(=O)c1ccccc1O | · | · | 11 | 67* | 75* | Diaphorase 10uM=31;Diaphorase 30uM=34
CC1(C)CC2(CC(c3ccccc3F)c3ccc(O)c(O)c3O2)NC(=S)N1 (configuration not stated) | 29 | 68* | 8 | 66* | 70* | Diaphorase 10uM=23;Diaphorase 30uM=13
Cc1cc2cc(C(c3nnnn3CC3CCCO3)N3CCCc4ccccc43)c(=O)[nH]c2cc1C (configuration not stated) | 22 | 50 | 14 | -2 | ·
O=C(NCCO)c1nc(C(=O)c2ccccc2)c2ccccc2n1 | · | · | -4 | -2 | ·
O=S(=O)(c1cccs1)N1CN(Cc2ccco2)c2nc3ccccc3nc21 | · | · | 2 | 93* | 44
CCOc1cc(CNc2ccc(O)cc2)cc(Br)c1OCc1ccccc1F | -14 | 23 | 5 | 36 | ·
Cc1ccc(S(=O)(=O)N2CCOCC2)cc1NC(=O)COC(=O)CCC(=O)c1ccc(F)cc1 | · | · | 16 | -9 | ·
O=c1cc(-c2ccccc2)oc2ccc(Cl)cc12 | · | · | 3 | 16 | ·
COc1ccc2[nH]cc(CCNC(=O)c3ccc4ccccc4n3)c2c1 | · | · | 4 | 62* | 40
O=c1nc2sc3ccccc3n2c(=O)n1-c1cccc(Cl)c1 | 6 | -4 | -4 | -10 | ·
Cc1cc(-n2c(C)cc(C(=O)COc3ccc4ccc(=O)oc4c3)c2C)no1 | 0 | 21 | -2 | 89* | 39
O=C(COc1ccccc1)NCC(=O)N/N=C/c1cc(Br)ccc1OCc1ccccc1 | 2 | 17 | -1 | 81* | 29
Cc1nc(NC(=O)C2CCCC2)sc1Cc1ccc2c(c1)OCO2 | 4 | 14 | 3 | 12 | ·
COC(=O)c1ccc(CNC(=O)COC(=O)c2cc(Cl)ccc2O)cc1 | · | · | -1 | -6 | ·
COc1ccc(NC(=O)CCCNC(=O)c2ccc(Cl)cc2)cc1S(=O)(=O)N1CCOCC1 | · | · | -3 | -6 | ·
Cn1c(=N)n(CC(O)c2cccc3ccccc23)c2ccccc21 (configuration not stated) | 5 | 10 | 0 | 80* | 62* | Diaphorase 10uM=63*;Diaphorase 30uM=52*
COc1ccc(-c2cn3cc(C)ccc3n2)cc1Br | 4 | 5 | 15 | 103* | 54* | Diaphorase 10uM=45;Diaphorase 30uM=30
CCc1nnc(N/N=C/c2ccc(-c3ccc([N+](=O)[O-])cc3)o2)n1N | -2 | -20 | 8 | 69* | 27
SMILES | G6PDH CS | Diaphorase inh | HKDC1 inh | PfGluPho inh | PfGluPho conf | others
O=C1N/C(=N\c2ccccn2)SC1Cc1ccccc1Cl (configuration not stated) | · | · | -4 | -12 | ·
O=C(OCc1nnc(-c2ccccc2)o1)c1ccc2c(c1)OCO2 | 6 | 2 | -1 | -11 | ·
O=C1/C(=C/Nc2ccc3c(c2)OCO3)CCc2ccccc21 | 53* | 75* | 35 | 88* | 41
COc1ccc(Cl)cc1/C=N/NC(=O)c1c(-c2ccccc2)noc1C | · | · | 4 | 127* | 99* | Diaphorase 10uM=96*;Diaphorase 30uM=83*
Cc1[nH]c(=S)c(C#N)c(C)c1Cc1ccccc1 | · | · | 5 | 51 | ·
O=C(c1cc(-c2cccnc2)nc2ccc(Br)cc12)N1CCN(c2ncccn2)CC1 | 11 | 17 | -1 | -31 | ·
CN(C1CCCCC1)S(=O)(=O)c1ccc(=S)[nH]c1 | · | · | -4 | 61* | 17
CC(=O)NCCn1c(SCc2cccc([N+](=O)[O-])c2)nc2ccccc2c1=O | 4 | 28 | 0 | 6 | ·
O=C(Nc1nc(=S)ss1)c1c(F)cccc1F | 5 | 2 | -10 | 62* | 11
CCC(C)N(C(=O)COC(=O)c1ccc(N)c([N+](=O)[O-])c1)C1CCS(=O)(=O)C1 (configuration not stated) | · | · | · | 5 | ·
COc1ccc(/C=N/Nc2cc(C)nc3c(C)cccc23)cc1 | · | · | -3 | 76* | 33
CC1(C(=O)O)COC(c2ccc([N+](=O)[O-])cc2)OC1 (configuration not stated) | -2 | 4 | -6 | -11 | ·
CCc1cc(N2CCOCC2)cc2c1[nH]c1ccccc12 | 29 | 53* | 6 | 67* | 45
O=C(Nc1sc2c(c1C(=O)O)CCCC2)c1cccc(Cl)c1 | · | · | 5 | 62* | 38
Cn1c(SCCC#N)nnc1-c1ccc(F)cc1 | 4 | 9 | · | · | ·
Cc1ccc(CNc2ccc(O)cc2)cc1 | -31 | 53* | 18 | 86* | 64* | Diaphorase 10uM=20;Diaphorase 30uM=22
Cc1ccc2nc(/C(C#N)=C\c3ccc(N4CCOCC4)o3)[nH]c2c1 | 15 | 36 | 11 | 25 | ·
O=C(CCCC(=O)Nc1ccc(Br)cc1)N/N=C/c1ccccc1 | · | · | -3 | 60* | 42
CCN(CC)C(=O)C1=C(C)N(CCCN2CCCC2=O)C(=O)C(CC(=O)NC(c2ccccc2)c2ccccc2)C1 (configuration not stated) | · | · | · | -6 | ·
COc1cc(NC(=O)CN2CCN(C(=O)c3ccco3)CC2)c(C)cc1[N+](=O)[O-] | · | · | · | 3 | ·
CN(O)/C=c1/ccc2c(n1)C(=O)C=CC=2 | 58* | 69* | 11 | 68* | 58* | Diaphorase 10uM=-18;Diaphorase 30uM=-12
O=C(CC1C(=O)NCCN1Cc1ccc(Cl)c(F)c1)NC1CCCCC1 (configuration not stated) | · | · | -1 | 1 | ·
Cc1occc1C(=O)N/N=C/c1cccc2ccccc12 | · | · | 0 | 32 | ·
